We go through 29 compounds from ChEMBL document CHEMBL1133942, “Synthesis and bioactivities of novel pyridazine derivatives: inhibitors of interleukin-1 beta (IL-1beta) production” (Bioorg Med Chem Lett, 2001).

One series relates to HL-60. The series can be described thus: Inhibitory concentration against interleukin-1 beta production in HL-60 cells stimulated with lipopolysaccharide (LPS). Format: functional, cell-based. The note with it: Homo sapiens. The procedure, abridged: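 IC50 obtained by comparing IL-1β yield with an untreated control to which no test compound was added.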
The test system of series [1] is Mus musculus. Nature of the series: Observation of behavior in mice after ip administration at the dose of 30 mg/kg; Depression of spontaneous locomotor activity. Type of series: functional, organism-based. The arrangement: dose 30 mg/kg.
Series [2] has as its system Mus musculus. The series can be described thus: Observation of behavior in mice following 30 mg/kg i.p. administration; No significant change. Format: functional, organism-based. The arrangement: dose 30 mg/kg.
For series [3], the system named is Mus musculus. Nature of the series: Observation of behavior in mice after ip administration at the dose of 30 mg/kg; Weak sedation. The arrangement: dose 30 mg/kg. Type of series: functional, organism-based.
The test system of series [4] is Mus musculus. The series can be described thus: Observation of behavior in mice after ip administration at the dose of 30 mg/kg; symptoms were tremor, dyspnea, difficulty in walking and death. Format: functional, organism-based. Also noted: dose 30 mg/kg.
For series [5], the species on record is Mus musculus. Nature of the series: Number of dead mice/total number of mice used; 6/8. Format: ADME, organism-based. To be noted: in vivo.

pIC50: −log10 of the molar value. The source made the active and inactive calls. The rule behind the calls is not given here.

Turning to `COc1ccc(-c2cc(Oc3ccc(F)cc3F)nnc2-c2ccc(OC)cc2)cc1`, in the series with HL-60, the negative logarithm of the IC50 (pIC50) (commonly the negative decadic logarithm of the IC50, by convention in mol/L) was 5.63. For the same compound, the Symptoms result in the series on Mus musculus [1] is given as “Depression of spontaneous locomotor activity”.

Take `COc1ccc(-c2cc(NCc3ccccc3)nnc2-c2ccc(OC)cc2)cc1`: in the series with HL-60, the pIC50 is less than 4.00.

`COc1ccc(-c2cc(Oc3ccncc3)nnc2-c2ccc(OC)cc2)cc1` had a pIC50 with HL-60 of 5.91. Moreover, in the series with Mus musculus [2], the Symptoms result was “No significant change”.

For the compound `COc1ccc(-c2cc(Oc3ccc([N+](=O)[O-])cc3)nnc2-c2ccc(OC)cc2)cc1`, in the series with HL-60, the pIC50 was 6.20. Further, in the series with Mus musculus [2], the Symptoms entry was “No significant change”.

In the series on HL-60, `COc1ccc(-c2cc(Nc3cc(OC)c(OC)c(OC)c3)nnc2-c2ccc(OC)cc2)cc1` had a pIC50 of less than 4.00. Besides, the Symptoms result in the series with Mus musculus [2] is “No significant change”.

For the compound `COc1ccc(-c2cc(Oc3cccc(C#N)c3)nnc2-c2ccc(OC)cc2)cc1`, the pIC50 with HL-60 was 6.80.

In turn, `COc1ccc(-c2cc(Oc3ccccc3)nnc2-c2ccc(OC)cc2)cc1` gave a pIC50 in the series on HL-60 of 7.00. The Symptoms entry in the series on Mus musculus [2] was “No significant change”.

The compound `COc1ccc(-c2ncc(C#N)nc2-c2ccc(OC)cc2)cc1` had a pIC50 in the series with HL-60 of 5.18. For the same compound, in the series on Mus musculus [3], the Symptoms entry was “Weak sedation”.

`COc1ccc(Oc2cc(-c3ccc(OC)cc3)c(-c3ccc(OC)cc3)nn2)cc1` had a pIC50 in the series with HL-60 of 6.35.

For the compound `C[C@]12C=CC(=O)C=C1CCC1[C@@H]2[C@@H](O)C[C@@]2(C)[C@H]1CC[C@]2(O)C(=O)CO` (single isomer, unassigned) [PREDNISOLONE], the negative logarithm of the IC50 (pIC50) with HL-60 was 6.12. Besides, the Symptoms result with Mus musculus [2] is “inactive”.

`COc1ccc(-c2cc(Sc3ccccc3)nnc2-c2ccc(OC)cc2)cc1` had a pIC50 in the series with HL-60 of 4.69. The Symptoms result in the series with Mus musculus [2] was “No significant change”.

Compound `COc1ccc(-c2cc(Sc3cc(Cl)c(Cl)c(Cl)c3)nnc2-c2ccc(OC)cc2)cc1` showed a negative logarithm of the IC50 (pIC50) in the series with HL-60 of 6.70. Besides, the Symptoms entry in the series with Mus musculus [2] is “No significant change”.

Turning to `CCCN(c1cc(-c2ccc(OC)cc2)c(-c2ccc(OC)cc2)nn1)c1ccc(F)cc1F`, the pIC50 in the series with HL-60 was 5.50. Also, the Symptoms entry with Mus musculus [2] is “No significant change”.

As to `COc1ccc(-c2cnc(C#N)nc2-c2ccc(OC)cc2)cc1`, the negative-log IC50 (pIC50) in the series with HL-60 was 5.54. Besides, the Symptoms result in the series with Mus musculus [2] was “No significant change”.

As for `COc1ccc(-c2cc(Nc3ccc(F)cc3F)nnc2-c2ccc(OC)cc2)cc1`, the pIC50 with HL-60 was 5.72. Further, in the series on Mus musculus [2], the Symptoms result was “No significant change”.

`COc1ccc(-c2cc(Oc3ccc(F)c(F)c3)nnc2-c2ccc(OC)cc2)cc1`: in the series with HL-60, the pIC50 was 6.34.

Consider `COc1ccc(-c2cc(C#N)nnc2-c2ccc(OC)cc2)cc1`, for which the Symptoms result in the series on Mus musculus [4] was “Tremor, dyspnea, difficulty in walking and death”. This compound also gave a pIC50 with HL-60 of 7.05. This compound yielded an Activity in the series filed under Mus musculus [5] of 6.

Regarding `COc1ccc(-c2cc(Oc3c(F)c(F)cc(F)c3F)nnc2-c2ccc(OC)cc2)cc1`, the negative logarithm of the IC50 (pIC50) in the series with HL-60 is 6.72. For the same compound, the Symptoms entry with Mus musculus [2] was “No significant change”.

In the case of `COc1ccc(-c2cc(Oc3ccccc3C#N)nnc2-c2ccc(OC)cc2)cc1`, the pIC50 in the series on HL-60 is 6.82. Also, the Symptoms entry in the series on Mus musculus [2] was “No significant change”.

The compound `COc1ccc(-c2cc(Oc3c(F)cccc3F)nnc2-c2ccc(OC)cc2)cc1` had a pIC50 in the series with HL-60 of 6.46. Besides, the Symptoms result in the series with Mus musculus [2] is “No significant change”.

With `COc1ccc(-c2cc(Oc3cc(F)ccc3F)nnc2-c2ccc(OC)cc2)cc1`, the pIC50 in the series on HL-60 is 6.74.

For the compound `COc1ccc(-c2cc(Sc3ccc(F)cc3F)nnc2-c2ccc(OC)cc2)cc1`, the pIC50 in the series on HL-60 was 5.73. Also, in the series with Mus musculus [3], the Symptoms result was “Weak sedation”.

Regarding `COc1ccc(-c2cc(Oc3cccc(F)c3F)nnc2-c2ccc(OC)cc2)cc1`, in the series on HL-60, the pIC50 was 6.92. Also, the Symptoms result in the series with Mus musculus [2] is “No significant change”.

In the series on HL-60, `COc1ccc(-c2cc(Oc3ccc(C#N)cc3)nnc2-c2ccc(OC)cc2)cc1` had a pIC50 of less than 4.00. The Symptoms entry in the series with Mus musculus [2] is “No significant change”.

As to `COc1ccc(-c2cc(Oc3ccc(Cl)cc3Cl)nnc2-c2ccc(OC)cc2)cc1`, the pIC50 in the series on HL-60 is 5.60. The Symptoms result with Mus musculus [2] is “No significant change”.

With `COc1ccc(-c2cc(Oc3cccc([N+](=O)[O-])c3)nnc2-c2ccc(OC)cc2)cc1`, the pIC50 with HL-60 is 5.63. Also, the Symptoms entry in the series on Mus musculus [2] was “No significant change”.

`COc1ccc(-c2cc(Oc3cc(F)cc(F)c3)nnc2-c2ccc(OC)cc2)cc1`: the pIC50 in the series on HL-60 is 5.86. The Symptoms entry in the series with Mus musculus [2] was “No significant change”.

Regarding `COc1ccc(-c2cc(Oc3c(F)c(F)c(F)c(F)c3F)nnc2-c2ccc(OC)cc2)cc1`, the pIC50 with HL-60 is 7.40. In addition, in the series on Mus musculus [1], the Symptoms result was “Depression of spontaneous locomotor activity”.

Compound `COc1ccc(-c2cc(-c3ccccc3)nnc2-c2ccc(OC)cc2)cc1` showed a pIC50 with HL-60 of 5.55. Further, the Symptoms result with Mus musculus [2] is “No significant change”.
